Laboratory results as given in ChEMBL document CHEMBL4393666, “Synthesis and Anti-HCV Activities of 4'-Fluoro-2'-Substituted Uridine Triphosphates and Nucleotide Prodrugs: Discovery of 4'-Fluoro-2'- C-methyluridine 5'-Phosphoramidate Prodrug (AL-335) for the Treatment of Hepatitis C Infection” (J Med Chem, 2019).

What was measured:
[1] = Cytotoxicity against human HuH7 cells infected with HCV con1 subgenomic replicon assessed as reduction in cell viability measured after 3 days by CellTiter-blue cell viability assay; type: cell-based, Huh-7
In short: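 Con1 replicon Huh-7 cells treated as for the replicon assay (DMEM, 2% FBS, 0.5% DMSO, no G418, 37°C) for 3 days. Viability by CellTiter-Blue; CC50 by curve fitting.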

Hepatitis C virus = test: Antiviral activity against HCV con1 subgenomic replicon infected in human HuH7 cells assessed as reduction in viral RNA replication by qRT-PCR analysis; type: functional, organism-based, Hepacivirus hominis; details: isolate Con1, Huh-7
In short: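 Con1 subgenomic replicon Huh-7 cells (neomycin selection, kept in DMEM/10% FBS with 0.25 mg/ml G418) treated with compounds in DMEM, 2% FBS, 0.5% DMSO, no G418, at 37°C. Total RNA extracted; HCV RNA copy number by multiplex Taqman QRT-PCR. EC50/EC90 by 4-parameter curve fit; EC50 is the mean of ≥2 independent runs.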

[2] = Inhibition of RNA polymerase 2 in human HeLa cell nuclear extract assessed as reduction in RNA transcription by PAGE analysis; type: cell-based
In short: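 In vitro transcription by RNA polymerase II in HeLa cell nuclear extract; RNA products resolved on 6% TBE-urea polyacrylamide gels.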

DNA polymerase beta = DNA polymerase beta (Homo sapiens, UniProt P06746); test: Inhibition of human DNA polymerase-beta assessed as reduction in [3H]dTTP incorporation in to activated calf thymus DNA substrate at 100 uM by scintillation counting method relative to control; details: human DNA polymerase-beta enzyme, probe [3H]dTTP
DNA polymerase gamma = biological target: T1, DNA polymerase gamma (Homo sapiens, UniProt P54098); test: Inhibition of human DNA polymerase-gamma assessed as reduction in [3H]dTTP incorporation in to activated calf thymus DNA substrate at 100 uM by scintillation counting method relative to control; details: human DNA polymerase-gamma enzyme, probe [3H]dTTP
T1 sequence (P54098 whole entry): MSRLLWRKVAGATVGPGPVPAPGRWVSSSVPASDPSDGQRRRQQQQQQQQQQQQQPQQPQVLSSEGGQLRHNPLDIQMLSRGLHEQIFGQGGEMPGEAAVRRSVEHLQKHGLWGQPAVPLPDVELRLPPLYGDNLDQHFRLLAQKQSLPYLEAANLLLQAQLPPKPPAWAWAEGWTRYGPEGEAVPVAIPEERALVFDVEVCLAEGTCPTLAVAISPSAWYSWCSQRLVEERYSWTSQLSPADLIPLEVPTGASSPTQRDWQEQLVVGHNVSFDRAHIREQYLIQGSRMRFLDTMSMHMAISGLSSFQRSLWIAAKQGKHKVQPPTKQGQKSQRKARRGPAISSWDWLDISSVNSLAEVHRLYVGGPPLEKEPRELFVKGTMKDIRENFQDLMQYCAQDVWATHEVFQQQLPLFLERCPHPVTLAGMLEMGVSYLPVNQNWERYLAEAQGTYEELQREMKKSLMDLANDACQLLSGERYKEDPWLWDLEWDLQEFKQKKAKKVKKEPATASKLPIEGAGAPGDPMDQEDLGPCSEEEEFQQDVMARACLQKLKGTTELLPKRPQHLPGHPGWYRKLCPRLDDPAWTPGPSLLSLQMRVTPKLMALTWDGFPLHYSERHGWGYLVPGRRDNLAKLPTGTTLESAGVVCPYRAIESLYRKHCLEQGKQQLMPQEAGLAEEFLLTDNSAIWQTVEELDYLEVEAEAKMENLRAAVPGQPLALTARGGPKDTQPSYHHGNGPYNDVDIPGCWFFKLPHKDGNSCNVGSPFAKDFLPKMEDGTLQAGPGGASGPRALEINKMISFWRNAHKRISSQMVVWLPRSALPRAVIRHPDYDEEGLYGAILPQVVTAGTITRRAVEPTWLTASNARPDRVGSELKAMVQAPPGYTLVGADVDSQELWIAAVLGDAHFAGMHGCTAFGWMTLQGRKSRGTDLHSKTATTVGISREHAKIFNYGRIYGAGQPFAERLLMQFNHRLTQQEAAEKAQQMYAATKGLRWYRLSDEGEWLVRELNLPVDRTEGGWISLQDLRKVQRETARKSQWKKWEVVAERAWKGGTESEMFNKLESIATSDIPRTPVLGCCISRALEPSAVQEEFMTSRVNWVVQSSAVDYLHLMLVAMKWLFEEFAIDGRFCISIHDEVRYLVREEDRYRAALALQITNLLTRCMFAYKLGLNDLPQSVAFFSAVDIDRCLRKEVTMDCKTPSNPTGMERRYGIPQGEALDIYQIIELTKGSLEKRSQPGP

DNA polymerase alpha = biological target: T2, DNA polymerase alpha (Homo sapiens, UniProt P09884); test: Inhibition of human DNA polymerase-alpha assessed as reduction in [3H]dTTP incorporation in to activated calf thymus DNA substrate at 100 uM by scintillation counting method relative to control; details: human DNA polymerase-alpha enzyme, probe [3H]dTTP
T2 sequence (P09884 whole entry): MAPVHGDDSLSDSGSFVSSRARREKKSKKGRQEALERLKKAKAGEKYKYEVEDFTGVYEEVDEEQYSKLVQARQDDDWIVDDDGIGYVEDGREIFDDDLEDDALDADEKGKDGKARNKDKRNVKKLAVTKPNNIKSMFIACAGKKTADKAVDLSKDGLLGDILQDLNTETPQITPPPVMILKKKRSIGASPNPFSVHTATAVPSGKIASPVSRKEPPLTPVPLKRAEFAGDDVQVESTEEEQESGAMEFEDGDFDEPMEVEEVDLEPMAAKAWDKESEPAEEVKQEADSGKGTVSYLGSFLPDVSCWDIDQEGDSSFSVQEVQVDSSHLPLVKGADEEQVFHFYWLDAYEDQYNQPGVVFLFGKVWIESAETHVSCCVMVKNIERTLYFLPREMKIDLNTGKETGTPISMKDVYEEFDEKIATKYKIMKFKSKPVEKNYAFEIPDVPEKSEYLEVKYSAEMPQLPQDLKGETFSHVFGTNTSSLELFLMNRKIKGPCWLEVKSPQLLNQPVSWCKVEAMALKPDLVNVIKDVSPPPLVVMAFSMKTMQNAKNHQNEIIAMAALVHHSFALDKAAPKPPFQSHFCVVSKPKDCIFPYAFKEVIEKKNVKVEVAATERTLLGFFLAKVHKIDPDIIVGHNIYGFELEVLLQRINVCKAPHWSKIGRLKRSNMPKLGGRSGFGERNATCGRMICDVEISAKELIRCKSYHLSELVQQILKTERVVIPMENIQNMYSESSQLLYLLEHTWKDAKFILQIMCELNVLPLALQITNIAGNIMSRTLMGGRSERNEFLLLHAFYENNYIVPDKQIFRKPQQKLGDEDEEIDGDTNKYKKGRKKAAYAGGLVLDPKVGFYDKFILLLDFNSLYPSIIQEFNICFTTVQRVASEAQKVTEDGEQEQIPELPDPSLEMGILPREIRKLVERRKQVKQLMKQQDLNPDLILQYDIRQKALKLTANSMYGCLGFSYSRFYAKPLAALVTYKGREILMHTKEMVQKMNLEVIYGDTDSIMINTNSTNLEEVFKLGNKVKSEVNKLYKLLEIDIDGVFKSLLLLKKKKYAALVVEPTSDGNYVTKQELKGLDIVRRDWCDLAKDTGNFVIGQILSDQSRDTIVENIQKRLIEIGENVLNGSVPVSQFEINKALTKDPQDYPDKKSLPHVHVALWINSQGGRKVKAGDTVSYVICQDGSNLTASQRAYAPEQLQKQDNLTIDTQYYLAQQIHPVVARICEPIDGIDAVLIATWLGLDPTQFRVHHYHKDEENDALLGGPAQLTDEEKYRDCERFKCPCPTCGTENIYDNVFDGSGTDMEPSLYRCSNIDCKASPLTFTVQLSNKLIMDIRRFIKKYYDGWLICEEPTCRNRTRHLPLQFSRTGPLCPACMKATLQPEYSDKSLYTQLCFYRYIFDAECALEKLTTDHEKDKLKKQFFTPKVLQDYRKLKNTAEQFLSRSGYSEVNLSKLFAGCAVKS

[3] = biological target: RNA-directed RNA polymerase (Hepacivirus hominis, UniProt O39930); test: Inhibition of HCV NS5B RNA-dependent RNA polymerase activity assessed as reduction in radiolabeled-CTP incorporation into RNA using cIRES template measured after 2 hrs by microscintillation counting method
Chain of RNA-directed RNA polymerase (O39930 whole entry): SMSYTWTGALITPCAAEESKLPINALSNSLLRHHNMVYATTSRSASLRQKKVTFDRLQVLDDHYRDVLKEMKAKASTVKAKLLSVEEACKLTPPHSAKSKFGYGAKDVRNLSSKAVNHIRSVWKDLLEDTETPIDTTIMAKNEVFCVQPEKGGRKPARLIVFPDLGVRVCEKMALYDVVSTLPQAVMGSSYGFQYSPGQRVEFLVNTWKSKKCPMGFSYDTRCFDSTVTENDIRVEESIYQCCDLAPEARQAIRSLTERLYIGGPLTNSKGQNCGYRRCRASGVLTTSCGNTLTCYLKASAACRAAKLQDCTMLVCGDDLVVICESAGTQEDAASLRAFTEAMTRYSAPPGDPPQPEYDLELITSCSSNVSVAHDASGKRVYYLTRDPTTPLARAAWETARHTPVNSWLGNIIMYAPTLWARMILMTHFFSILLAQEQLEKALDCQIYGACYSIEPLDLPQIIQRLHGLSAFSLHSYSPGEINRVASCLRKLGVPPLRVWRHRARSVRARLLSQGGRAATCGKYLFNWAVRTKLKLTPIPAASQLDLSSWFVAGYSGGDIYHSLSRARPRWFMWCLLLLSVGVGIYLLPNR

| SMILES | CC50 at 72 h [1] [nM] | EC50 (Hepatitis C virus) [nM] | IC50 [3] [nM] | further results |
| --- | --- | --- | --- | --- |
| CC(C)OC(=O)[C@H](C)N[P@@](=O)(OC[C@@]1(F)O[C@@H](n2ccc(=O)[nH]c2=O)[C@](C)(O)[C@@H]1O)Oc1ccccc1 | > 100000 | 940 | – | – |
| C[C@@]1(F)[C@H](O)[C@@H](COP(=O)(O)OP(=O)(O)OP(=O)(O)O)O[C@H]1n1ccc(=O)[nH]c1=O [GS-461203] | – | – | – | IC50 [2]: > 100000 nM; inhibition at 100 µM (DNA polymerase beta): 14%; inhibition at 100 µM (DNA polymerase gamma): 9.2%; inhibition at 100 µM (DNA polymerase alpha): 58.2% |
| CC[C@]1(O)[C@H](n2ccc(=O)[nH]c2=O)O[C@](F)(COP(=O)(N[C@@H](C)C(=O)OC(C)C)Oc2ccccc2)[C@H]1O (stereo partly specified) | > 100000 | 43000 | – | – |
| C[C@H](NP(=O)(OC[C@@]1(F)O[C@@H](n2ccc(=O)[nH]c2=O)[C@](C)(O)[C@@H]1O)Oc1ccccc1)C(=O)OCC(C)(C)C (stereo partly specified) | > 100000 | 40 | – | – |
| C#C[C@]1(O)[C@H](n2ccc(=O)[nH]c2=O)O[C@](F)(COP(=O)(N[C@@H](C)C(=O)OC2CCCCC2)Oc2ccccc2)[C@H]1O (stereo partly specified) | > 100000 | 70 | – | – |
| CC(C)OC(=O)[C@H](C)NP(=O)(OC[C@@]1(F)O[C@@H](n2ccc(=O)[nH]c2=O)[C@](C)(O)[C@@H]1O)Oc1ccc(Cl)cc1 (stereo partly specified) | > 100000 | 80 | – | – |
| C#C[C@]1(O)[C@H](n2ccc(=O)[nH]c2=O)O[C@](F)(COP(=O)(O)OP(=O)(O)OP(=O)(O)O)[C@H]1O | – | – | 39 | – |
| C#C[C@@]1(F)[C@H](O)[C@@H](COP(=O)(O)OP(=O)(O)OP(=O)(O)O)O[C@H]1n1ccc(=O)[nH]c1=O | – | – | 330 | – |
| C=C[C@]1(O)[C@H](n2ccc(=O)[nH]c2=O)O[C@](F)(COP(=O)(N[C@@H](C)C(=O)OC(C)C)Oc2ccccc2)[C@H]1O (stereo partly specified) | > 100000 | 8300 | – | – |
| CC(C)OC(=O)[C@H](C)NP(=O)(OC[C@@]1(F)O[C@@H](n2ccc(=O)[nH]c2=O)[C@@](F)(Cl)[C@@H]1O)Oc1ccccc1 (stereo partly specified) | > 100000 | 45 | – | – |
| CC[C@]1(O)[C@H](n2ccc(=O)[nH]c2=O)O[C@](F)(COP(=O)(O)OP(=O)(O)OP(=O)(O)O)[C@H]1O | – | – | 84000 | – |
| CCOC(=O)[C@H](C)NP(=O)(N[C@@H](C)C(=O)OCC)OC[C@@]1(F)O[C@@H](n2ccc(=O)[nH]c2=O)[C@](C)(O)[C@@H]1O | > 100000 | 7500 | – | – |
| CC(C)OC(=O)[C@H](C)NP(=O)(OC[C@H]1O[C@@H](n2ccc(=O)[nH]c2=O)[C@](C)(Cl)[C@@H]1O)Oc1ccccc1 (stereo partly specified) | > 100000 | 120 | – | – |
| O=c1ccn([C@@H]2O[C@](F)(COP(=O)(O)OP(=O)(O)OP(=O)(O)O)[C@@H](O)[C@]2(F)Cl)c(=O)[nH]1 | – | – | 190 | inhibition at 100 µM (DNA polymerase beta): 18.1%; inhibition at 100 µM (DNA polymerase gamma): 7.9%; inhibition at 100 µM (DNA polymerase alpha): 75.8% |
| CC(C)OC(=O)[C@H](C)NP(=O)(N[C@@H](C)C(=O)OC(C)C)OC[C@@]1(F)O[C@@H](n2ccc(=O)[nH]c2=O)[C@](C)(O)[C@@H]1O | > 100000 | 6600 | – | – |
| CC(C)OC(=O)[C@H](C)NP(=O)(OC[C@H]1O[C@@H](n2ccc(=O)[nH]c2=O)[C@](C)(F)[C@@H]1O)Oc1ccccc1 (stereo partly specified) | > 100000 | 220 | – | – |
| O=c1ccn([C@@H]2O[C@](F)(COP(=O)(O)OP(=O)(O)OP(=O)(O)O)[C@@H](O)[C@]2(O)CF)c(=O)[nH]1 | – | – | 150 | – |
| CC(C)OC(=O)[C@H](C)NP(=O)(OC[C@@]1(F)O[C@@H](n2ccc(=O)[nH]c2=O)[C@](C)(Cl)[C@@H]1O)Oc1ccccc1 (stereo partly specified) | > 100000 | 100 | – | – |
| CC(C)OC(=O)[C@H](C)NP(=O)(OC[C@@]1(F)O[C@@H](n2ccc(=O)[nH]c2=O)[C@](C)(O)[C@@H]1O)Oc1cccc2ccccc12 (stereo partly specified) | > 85000 | 20 | – | – |
| C=C[C@]1(O)[C@H](n2ccc(=O)[nH]c2=O)O[C@](F)(COP(=O)(O)OP(=O)(O)OP(=O)(O)O)[C@H]1O | – | – | 6400 | – |
| C#C[C@@]1(O)[C@H](O)[C@@H](COP(=O)(O)OP(=O)(O)OP(=O)(O)O)O[C@H]1n1ccc(=O)[nH]c1=O | – | – | 27 | – |
| CC(C)OC(=O)[C@H](C)NP(=O)(OC[C@@]1(F)O[C@@H](n2ccc(=O)[nH]c2=O)[C@](C)(F)[C@@H]1O)Oc1ccccc1 (stereo partly specified) | > 100000 | 310 | – | – |
| C[C@H](NP(=O)(OC[C@@]1(F)O[C@@H](n2ccc(=O)[nH]c2=O)[C@](C)(O)[C@@H]1O)Oc1ccccc1)C(=O)OC1CCCCC1 (stereo partly specified) | 84000 | 40 | – | – |
| C#C[C@]1(F)[C@H](n2ccc(=O)[nH]c2=O)O[C@](F)(COP(=O)(O)OP(=O)(O)OP(=O)(O)O)[C@H]1O | – | – | 340 | – |
| O=c1ccn([C@@H]2O[C@H](COP(=O)(O)OP(=O)(O)OP(=O)(O)O)[C@@H](O)[C@]2(O)CF)c(=O)[nH]1 | – | – | 280 | – |
